Measured values taken from PubChem BioAssay.
Inconclusive results are not listed.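 Rule for the calls, unless noted: active = cell viability at or below a set limit in both duplicate runs, the limit being the all-compound median minus 4 SD (cut at about 23% in these data, passing the limit was not always enough); inconclusive = no clear call, values can overlap the other calls; inactive = the rest.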

How the values were obtained:
[1] = OD615 S. cerevisiae growth inhibition, permissive medium, pilot counter-assay, permissive growth control for S. cerevisiae lifespan shortening project (AID 705;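 active = growth inhibition above 25% in both replicates, a cutoff set 3 SD above the mean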); conditions: OD615, 24 h, at 10 µM, stronger effect = higher value
Method in brief: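 System: engineered DeaD yeast; Medium: permissive raffinose/galactose medium; Compound dosing: 10 µM single dose, 0.25% DMSO; Incubation: 4 h cell pre-growth, 24 h exposure at 30 °C; Technique: OD at 615 nm; Evaluation: growth inhibition from lowered OD615 after 24 h.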

[2] = Restrictive medium S. cerevisiae growth inhibition, OD615, pilot screen of yeast lifespan reduction project, restrictive growth control (AID 706;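 active = growth inhibition above a set limit, 3 SD over mean compound inhibition, in both replicates, cut at about 43% in these data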;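 note: modified DeaD lifespan yeast strain shifted to restrictive glucose medium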); conditions: OD615, 48 h, at 10 µM, stronger effect = higher value
Method in brief: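 Material: modified S. cerevisiae; buffer or medium: CSMM-D glucose medium; doses: one concentration, 10 µM final, 0.25% DMSO; incubation: 48 h compound exposure at 30 °C; detection: optical density at 615 nm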

[3] = viability gain of MRP-1-high H69AR cells under doxorubicin, pilot screen, MRP-1 activator project, CellTiter-Glo, duplicate (AID 807;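 active = viability increase at or above a cutoff of the median across tested compounds plus 3 SD, cut at about 8.5% in these data, passing the limit was not always enough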;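 note: compound pretreatment 18-22 h then 72 h combined with doxorubicin; 0% = doxorubicin alone and 100% = vehicle without doxorubicin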); conditions: H69AR viability with doxorubicin, CellTiter-Glo luminescence; at 10 µM; stronger effect = higher value
[4] = growth suppression of beta-catenin knockout HCT116, pilot screen, human colon tumor cells (AID 823); conditions: CellTiter-Glo, 60 h, at 10 µM, stronger effect = lower value;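 note: 0% = wells killed by 20 µM Hyamine and 100% = untreated DMSO cell wells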
[5] = growth suppression of PTEN-deleted HCT116, pilot screen, cell-based, HCT116 clonal line, CellTiter-Glo (AID 824;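 active = viability at or below 27.92% in each of two runs, the all-compound median minus 4 SD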;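 note: 0% = 20 µM Hyamine control and 100% = vehicle cell control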); conditions: 60 h, at 10 µM, stronger effect = lower value
[6] = inhibitors of the yeast RAM network, pilot screen, dse1pr::URA3 reporter, 5-FOA selection (AID 869;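 active = inhibition over a set limit, the all-compound mean plus 3 SD, in both replicate runs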;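 note: 0% = DMSO wells with no growth and 100% = 10 µM 1-NA-PP1 with full growth; RAM network block rescues cells from 5-FOA so hits raise OD615 growth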); conditions: S. cerevisiae dse1pr::URA3 5-FOA growth, OD615, 2 d; at 10 µM; stronger effect = higher value; strain carries analog-sensitive mutant Cbk1 kinase
[7] = RAM signaling pathway blockade in yeast – S. cerevisiae, Pdr1DBD-CYC8 efflux-inhibited sensitized strain, primary screen (AID 1298;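 active = RAM network inhibition above 8.4% in each of two replicates, 3 SD over the compound average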;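 note: 0% = DMSO untreated cells without growth and 100% = 10 µM 1-NA-PP1 full growth; higher means more yeast growth rescued from 5-FOA killing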); conditions: S. cerevisiae cbk1-as DSE1-URA3 strain, 5-FOA growth OD615, 2 d; at 50 µM; stronger effect = higher value

COc1ccc(N(CC(=O)NCc2ccccc2OC)S(=O)(=O)c2c(C)nn(C)c2C)cc1
inactive: growth inhibition [1] -12.2% | growth inhibition [2] -16.1% | viability increase [3] -3.37% | viability [4] 99.6% | viability [5] 95.6% | inhibition [6] 0.135% | RAM network inhibition [7] 2.29%

COC(=O)C1=C(N)OC2=C(C(=O)CC(C)(C)C2)C1c1cccnc1 (configuration not stated)
inactive: growth inhibition [1] -3.42% | growth inhibition [2] -15.1% | viability increase [3] -1.92% | viability [4] 95.4% | viability [5] 90.4% | inhibition [6] 0.305% | RAM network inhibition [7] 2.43%

COc1ccc(-c2nnc3ccc(SCC(=O)N4CCOCC4)nn23)cc1
inactive: growth inhibition [1] 3.68% | growth inhibition [2] 30.1% | viability increase [3] -2.73% | viability [4] 99.6% | viability [5] 105% | inhibition [6] 0.96% | RAM network inhibition [7] 0.73%

Cc1cccc(NC(=O)c2ccccc2Br)n1
inactive: growth inhibition [1] 4.2% | growth inhibition [2] 24% | viability increase [3] -3.61% | viability [4] 103% | viability [5] 94% | inhibition [6] 0.97% | RAM network inhibition [7] 2.02%

CCC(Sc1nc(C)cc(=O)[nH]1)C(=O)Nc1ccc(Cl)cn1 (configuration not stated)
inactive: growth inhibition [1] -2.36% | growth inhibition [2] 26.5% | viability increase [3] -3.4% | viability [4] 98.9% | viability [5] 96.7% | inhibition [6] 1.84% | RAM network inhibition [7] 3.08%

Cc1ccc2ccc(S(=O)(=O)n3nc(C)cc3C)cc2c1
inactive: growth inhibition [1] -6.58% | growth inhibition [2] 2.99% | viability increase [3] -1.12% | viability [4] 84.9% | viability [5] 81.2% | inhibition [6] 2.06% | RAM network inhibition [7] 5.5%

Cn1c(=O)oc2cc(S(=O)(=O)NCCN3CCN(c4ccccc4F)CC3)ccc21
inactive: growth inhibition [1] -14.7% | growth inhibition [2] 0.235% | viability increase [3] -2.88% | viability [4] 100% | viability [5] 88.8% | inhibition [6] 0.835% | RAM network inhibition [7] 1.48%

c1ccc(-c2noc(CSc3nnnn3-c3ccccc3)n2)cc1
inactive: growth inhibition [1] -10.7% | growth inhibition [2] 22.4% | viability increase [3] 0.25% | viability [4] 97.8% | viability [5] 94% | inhibition [6] 0.485% | RAM network inhibition [7] 3.86%

CCCc1cc(=O)oc2cc3occ(C)c3cc12
inactive: growth inhibition [1] -10.3% | growth inhibition [2] 2.5% | viability increase [3] -2.52% | viability [4] 93.6% | viability [5] 97.6% | inhibition [6] 1.23% | RAM network inhibition [7] 4.79%

COc1ccc(C(c2sc3nc(C)nn3c2O)N2CCC(C(N)=O)CC2)cc1OC (configuration not stated)
inactive: growth inhibition [1] -11.7% | growth inhibition [2] -16.2% | viability increase [3] -0.96% | viability [4] 99.7% | viability [5] 96.2% | inhibition [6] 1.54% | RAM network inhibition [7] 3.49%

NC(=O)c1ccsc1NC(=O)c1ccc(S(=O)(=O)N2CCCCC2)cc1
inactive: growth inhibition [1] -4.08% | growth inhibition [2] -4.94% | viability increase [3] -0.57% | viability [4] 71.9% | viability [5] 58.3% | inhibition [6] 1.47% | RAM network inhibition [7] 2.41%

Cc1cc(C)cc(OCC(=O)Nc2cccc(-c3nc4ncccc4o3)c2)c1
inactive: growth inhibition [1] -7.77% | growth inhibition [2] -1.93% | viability increase [3] -1.93% | viability [4] 65.4% | viability [5] 59.7% | inhibition [6] 3.17% | RAM network inhibition [7] 6.74%

CCOC(=O)N1CCC(NC(=O)c2ccc3snnc3c2)CC1
inactive: growth inhibition [1] -6.44% | growth inhibition [2] -4.42% | viability increase [3] -3.44% | viability [4] 98.5% | viability [5] 89.7% | inhibition [6] 0.55% | RAM network inhibition [7] 4.29%

CCCC(=O)Nc1nc2ccc(S(=O)(=O)N3CCCCC3)cc2s1
inactive: growth inhibition [1] -20.7% | growth inhibition [2] -19.5% | viability increase [3] -6.94% | viability [4] 32.5% | viability [5] 37.3% | inhibition [6] 1.27% | RAM network inhibition [7] 1.93%

Cc1nn(-c2ccccc2)c2sc(C(=O)n3cccn3)cc12
inactive: growth inhibition [1] -10.7% | growth inhibition [2] -9.12% | viability increase [3] -3.24% | viability [4] 89.8% | viability [5] 92.4% | inhibition [6] 2.99% | RAM network inhibition [7] 8.3%

CCOC(=O)N1CCN(C2CC(=O)N(c3ccccc3)C2=O)CC1 (configuration not stated)
inactive: growth inhibition [1] 4.38% | growth inhibition [2] 10.5% | viability increase [3] 0.58% | viability [4] 100% | viability [5] 101% | inhibition [6] 0.005% | RAM network inhibition [7] -0.04%
